These results are taken from ChEMBL document CHEMBL1165931, “Cytotoxic indole alkaloids from Melodinus tenuicaudatus” (J Nat Prod, 2010).

Each structure is given as a SMILES string.

Holding throughout (format): functional, cell-based
One test has as its system HL-60. The test is described as follows: Cytotoxicity against human HL60 cells after 48 hrs by MTT assay. Put shortly: (§1)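 Cells grown in RPMI-1640 or DMEM with 10% FBS at 37 °C under 5% CO2. Adherent lines (A-549, MCF-7, SMMC-7721, SW480) were left to attach for 12 h before dosing; suspension HL-60 was seeded just before dosing at 1 × 10^5 cells/mL. Compounds were given in DMSO at 0.0625, 0.32, 1.6, 8 and 40 µmol, in triplicate, for 48 h. Read-out by MTT; cisplatin and vinorelbine were positive controls.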

For another test, the system named is SMMC-7721. The test is described as follows: Cytotoxicity against human SMMC7721 cells after 48 hrs by MTT assay. Put shortly:
as §1
Background: Tetrazolium dyes change colour on reduction, which living cells bring about.

A further test concerns A549. In words: Cytotoxicity against human A549 cells after 48 hrs by MTT assay. Summed up: as §1
A further test concerns MCF7. The test is described as follows: Cytotoxicity against human MCF7 cells after 48 hrs by MTT assay. Summed up: as §1
In the next test the test system is SW480. The test is described as follows: Cytotoxicity against human SW480 cells after 48 hrs by MTT assay. Summed up: as §1

For `CC[C@]12C=CCN3CCc4c(n(c5ccccc45)[C@@H](c4ccc5c(c4)[C@@]46CCN7CC=C[C@@]8(C[C@@H](C(=O)OC)[C@]4(N5)[C@@H]8C)[C@H]76)C1)[C@@H]32`, the IC50 in the test with HL-60 amounted to 1.1 µmol; in the test on SMMC-7721, 3.2 µmol; with A549 it was 4.8 µmol; in the test with MCF7 it was 2.9 µmol; in the test with SW480, 1.4 µmol.

In the case of `CC[C@]12C=CCN3CCc4c(n(c5ccccc45)[C@@H](OC)C1)[C@@H]32`, the IC50 in the test on HL-60 is 15.9 µmol; in the test on SMMC-7721, 22.1 µmol; in the test with A549 it was more than 40 µmol; with MCF7, 29.3 µmol; in the test with SW480, 32.2 µmol.

`CC[C@]12C=CCN3CC[C@]4(C(=C(C(=O)OC)C1)Nc1cc(OC)ccc14)[C@@H]32`: the IC50 worked out at 0.2 µmol in the test with HL-60; 13.1 µmol in the test with SMMC-7721; 12.8 µmol with A549; 2.1 µmol in the test with MCF7; 12.7 µmol in the test on SW480.

`CC[C@]12C=CCN3CC[C@]4(C(=C(C(=O)OC)C1)Nc1cc5c(cc14)[C@@H]1[C@H](O5)[C@@H](O)[C@@]4(CC)CC(C(=O)OC)=C5Nc6ccccc6[C@@]56CCN1[C@@H]46)[C@@H]32` [MELODININE K]: the IC50 with HL-60 turned out to be 0.1 µmol; in the test with SMMC-7721, 3 µmol; in the test on A549 it was 5 µmol; in the test on MCF7 it was 2.7 µmol; with SW480, 5.7 µmol.

Turning to `COC(=O)[C@@H]1C[C@@]23C=CCN4CC[C@@]5(c6ccccc6N[C@]15[C@@H]2C)[C@@H]43` [VINDOLININE], the IC50 came out at 6.8 µmol in the test on HL-60; 20.7 µmol in the test on SMMC-7721; 26.3 µmol with A549; 21.9 µmol with MCF7; 15.2 µmol in the test on SW480.

Turning to `CCC1=C[C@@H]2CN(C1)Cc1c([nH]c3ccccc13)[C@@](C(=O)OC)(c1cc3c(cc1OC)N(C)[C@H]1[C@@](O)(C(=O)OC)[C@H](OC(C)=O)[C@]4(CC)C=CCN5CC[C@]31[C@@H]54)C2` [VINORELBINE], the IC50 with HL-60 was less than 0.06 µmol; in the test on SMMC-7721, 4.7 µmol; in the test on A549, 26.1 µmol; in the test with MCF7, 17.2 µmol; in the test with SW480, more than 40 µmol.
